Experimental data reported in publication PMC5114172 (Journal of applied toxicology : JAT, 2016).

Test system: monocyte-depleted PBMCs
Experiment: IL-1β secretion assay
Format: cell-based, human
Conditions: MD-PBMCs
Outline: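 NK cells, MD-PBMCs, PBMCs or granulocytes (1.5 million/mL) or PBMC+granulocytes (0.75 million/mL each), per donor, exposed 24 h, 48 h or 6 days to 0.05–5 μM test compound diluted from DMSO stock, with DMSO controls. Supernatants kept at −70 °C. IL-1β by sandwich ELISA: HRP detection antibody, acid-stopped substrate, A450 against standards. Detection limit 3 pg/mL; triplicates; ANOVA then t test versus control, p<0.05.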

CCC[CH2][Sn][CH2]CCC [DBT, Dibutyltin]
average of the maximum fold increase in IL-β secretion (24 h, across donors): 2.0 fold
Interleukin 1 beta secreted (donor F142, 24 h, 0.05 μM DBT): 11284 ± 763 pg/mL
fold increase in IL-1β secretion (donor F142, 24 h, 0.05 μM DBT): 1.5 fold
fold increase in IL-1β secretion (donor F142, 24 h, 50 nM DBT): 1.5 fold
Interleukin 1 beta secreted (donor F142, 24 h, 0.1 μM DBT): 12495 ± 3130 pg/mL
fold increase in IL-1β secretion (donor F142, 24 h, 100 nM DBT): 1.6 fold
Interleukin 1 beta secreted (donor F142, 24 h, 0.25 μM DBT): 4456 ± 561 pg/mL
Interleukin 1 beta secreted (donor F142, 24 h, 0.5 μM DBT): 2637 ± 1438 pg/mL
Interleukin 1 beta secreted (donor F142, 24 h, 1 μM DBT): 77 ± 24 pg/mL
Interleukin 1 beta secreted (donor F142, 48 h, 0.05 μM DBT): 14932 ± 420 pg/mL
Interleukin 1 beta secreted (donor F142, 48 h, 0.1 μM DBT): 15275 ± 650 pg/mL
Interleukin 1 beta secreted (donor F142, 48 h, 0.25 μM DBT): 6455 ± 123 pg/mL
Interleukin 1 beta secreted (donor F142, 48 h, 0.5 μM DBT): 2604 ± 133 pg/mL
Interleukin 1 beta secreted (donor F142, 48 h, 1 μM DBT): 851 ± 54 pg/mL
Interleukin 1 beta secreted (donor F142, 48 h, 2.5 μM DBT): 6 ± 27 pg/mL
Interleukin 1 beta secreted (donor F142, 6 day, 0.05 μM DBT): 2303 ± 313 pg/mL
Interleukin 1 beta secreted (donor F142, 6 day, 0.1 μM DBT): 1606 ± 808 pg/mL
Interleukin 1 beta secreted (donor F142, 6 day, 0.25 μM DBT): 560 ± 127 pg/mL
Interleukin 1 beta secreted (donor F142, 6 day, 0.5 μM DBT): 270 ± 197 pg/mL
Interleukin 1 beta secreted (donor F142, 6 day, 1 μM DBT): 90 ± 100 pg/mL
Interleukin 1 beta secreted (donor F145, 24 h, 0.05 μM DBT): 3333 ± 164 pg/mL
fold increase in IL-1β secretion (donor F145, 24 h, 50 nM DBT): 1.5 fold
Interleukin 1 beta secreted (donor F145, 24 h, 0.1 μM DBT): 2390 ± 497 pg/mL
fold increase in IL-1β secretion (donor F145, 24 h, 100 nM DBT): no increase
Interleukin 1 beta secreted (donor F145, 24 h, 0.25 μM DBT): 700 ± 8 pg/mL
Interleukin 1 beta secreted (donor F145, 24 h, 0.5 μM DBT): 47 ± 59 pg/mL
Interleukin 1 beta secreted (donor F145, 48 h, 0.05 μM DBT): 780 ± 323 pg/mL
Interleukin 1 beta secreted (donor F145, 48 h, 0.1 μM DBT): 2232 ± 1035 pg/mL
Interleukin 1 beta secreted (donor F145, 48 h, 0.25 μM DBT): 337 ± 347 pg/mL
Interleukin 1 beta secreted (donor F145, 6 day, 0.05 μM DBT): 983 ± 248 pg/mL
Interleukin 1 beta secreted (donor F145, 6 day, 0.1 μM DBT): 987 ± 577 pg/mL
Interleukin 1 beta secreted (donor F145, 6 day, 0.25 μM DBT): 535 ± 16 pg/mL
Interleukin 1 beta secreted (donor F145, 6 day, 0.5 μM DBT): 147 ± 55 pg/mL
Interleukin 1 beta secreted (donor F152, 24 h, 0.05 μM DBT): 721 ± 36 pg/mL
Interleukin 1 beta secreted (donor F152, 24 h, 0.1 μM DBT): 516 ± 26 pg/mL
Interleukin 1 beta secreted (donor F152, 24 h, 0.25 μM DBT): 406 ± 29 pg/mL
Interleukin 1 beta secreted (donor F152, 24 h, 0.5 μM DBT): 340 ± 57 pg/mL
Interleukin 1 beta secreted (donor F152, 24 h, 1 μM DBT): 224 ± 9 pg/mL
Interleukin 1 beta secreted (donor F152, 24 h, 2.5 μM DBT): 83 ± 22 pg/mL
Interleukin 1 beta secreted (donor F152, 24 h, 5 μM DBT): 19 ± 12 pg/mL
Interleukin 1 beta secreted (donor F152, 48 h, 0.05 μM DBT): 563 ± 54 pg/mL
Interleukin 1 beta secreted (donor F152, 48 h, 0.1 μM DBT): 495 ± 72 pg/mL
Interleukin 1 beta secreted (donor F152, 48 h, 0.25 μM DBT): 607 ± 71 pg/mL
Interleukin 1 beta secreted (donor F152, 48 h, 0.5 μM DBT): 703 ± 34 pg/mL
Interleukin 1 beta secreted (donor F152, 48 h, 1 μM DBT): 296 ± 56 pg/mL
Interleukin 1 beta secreted (donor F152, 48 h, 2.5 μM DBT): 35 ± 38 pg/mL
Interleukin 1 beta secreted (donor F152, 48 h, 5 μM DBT): 86 ± 37 pg/mL
Interleukin 1 beta secreted (donor F152, 6 day, 0.05 μM DBT): 81 ± 21 pg/mL
Interleukin 1 beta secreted (donor F152, 6 day, 0.1 μM DBT): 71 ± 6 pg/mL
Interleukin 1 beta secreted (donor F152, 6 day, 0.25 μM DBT): 118 ± 11 pg/mL
Interleukin 1 beta secreted (donor F152, 6 day, 0.5 μM DBT): 161 ± 62 pg/mL
Interleukin 1 beta secreted (donor F152, 6 day, 1 μM DBT): 41 ± 7 pg/mL
Interleukin 1 beta secreted (donor F152, 6 day, 2.5 μM DBT): 20 ± 18 pg/mL
Interleukin 1 beta secreted (donor F152, 6 day, 5 μM DBT): 14 ± 1 pg/mL
Interleukin 1 beta secreted (donor F163, 24 h, 0.05 μM DBT): 613 ± 57 pg/mL
Interleukin 1 beta secreted (donor F163, 24 h, 0.1 μM DBT): 370 ± 13 pg/mL
Interleukin 1 beta secreted (donor F163, 24 h, 0.25 μM DBT): 309 ± 15 pg/mL
Interleukin 1 beta secreted (donor F163, 24 h, 0.5 μM DBT): 310 ± 16 pg/mL
Interleukin 1 beta secreted (donor F163, 24 h, 1 μM DBT): 130 ± 5 pg/mL
Interleukin 1 beta secreted (donor F163, 24 h, 2.5 μM DBT): 70 ± 25 pg/mL
Interleukin 1 beta secreted (donor F163, 24 h, 5 μM DBT): 86 ± 44 pg/mL
Interleukin 1 beta secreted (donor F163, 48 h, 0.05 μM DBT): 607 ± 86 pg/mL
Interleukin 1 beta secreted (donor F163, 48 h, 0.1 μM DBT): 342 ± 34 pg/mL
Interleukin 1 beta secreted (donor F163, 48 h, 0.25 μM DBT): 547 ± 68 pg/mL
Interleukin 1 beta secreted (donor F163, 48 h, 0.5 μM DBT): 677 ± 378 pg/mL
Interleukin 1 beta secreted (donor F163, 48 h, 1 μM DBT): 701 ± 111 pg/mL
Interleukin 1 beta secreted (donor F163, 6 day, 0.05 μM DBT): 715 ± 87 pg/mL
Interleukin 1 beta secreted (donor F163, 6 day, 0.1 μM DBT): 497 ± 75 pg/mL
Interleukin 1 beta secreted (donor F163, 6 day, 0.25 μM DBT): 305 ± 36 pg/mL
Interleukin 1 beta secreted (donor F163, 6 day, 0.5 μM DBT): 664 ± 70 pg/mL
Interleukin 1 beta secreted (donor F163, 6 day, 1 μM DBT): 175 ± 3 pg/mL
Interleukin 1 beta secreted (donor F166, 24 h, 0.05 μM DBT): 6772 ± 386 pg/mL
fold increase in IL-1β secretion (donor F166, 24 h, 0.05 μM DBT): 3.0 fold
Interleukin 1 beta secreted (donor F166, 24 h, 0.1 μM DBT): 5569 ± 527 pg/mL
Interleukin 1 beta secreted (donor F166, 24 h, 0.25 μM DBT): 2788 ± 126 pg/mL
Interleukin 1 beta secreted (donor F166, 24 h, 0.5 μM DBT): 158 ± 43 pg/mL
Interleukin 1 beta secreted (donor F166, 48 h, 0.05 μM DBT): 14662 ± 1044 pg/mL
Interleukin 1 beta secreted (donor F166, 48 h, 0.1 μM DBT): 12941 ± 423 pg/mL
Interleukin 1 beta secreted (donor F166, 48 h, 0.25 μM DBT): 5307 ± 349 pg/mL
Interleukin 1 beta secreted (donor F166, 48 h, 0.5 μM DBT): 924 ± 101 pg/mL
Interleukin 1 beta secreted (donor F166, 48 h, 1 μM DBT): 1075 ± 230 pg/mL
Interleukin 1 beta secreted (donor F166, 48 h, 2.5 μM DBT): 1981 ± 3260 pg/mL
Interleukin 1 beta secreted (donor F166, 6 day, 0.05 μM DBT): 6655 ± 930 pg/mL
Interleukin 1 beta secreted (donor F166, 6 day, 0.1 μM DBT): 4959 ± 11 pg/mL
